{
  "source": "ChEMBL document CHEMBL1145884",
  "about": "“Synthesis and biological activity of novel 1beta-methylcarbapenems with oxyiminopyrrolidinylamide moiety” (2003)",
  "data": [
    {"tested_on": "Pseudomonas aeruginosa", "assay": "Antibacterial activity against Pseudomonas aeruginosa 1592E", "settings": "not given", "units": {"MIC": "µg/mL"}, "values": [
      {"smiles": "C[C@@H](O)[C@H]1C(=O)N2C(C(=O)O)=C(S[C@@H]3CN[C@H](C(=O)N4C/C(=N\\O)C(C(=O)O)C4)C3)[C@H](C)[C@H]12", "note": "(stereo partly drawn)", "MIC": 0.391}
    ]},
    {"tested_on": "Enterobacter cloacae", "assay": "Antibacterial activity against Enterobacter cloacae 1321E", "format": "functional", "settings": "not given", "procedure,_shortened": "(§1)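 MIC was determined by agar dilution on Mueller–Hinton medium.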", "units": {"MIC": "µg/mL"}, "values": [
      {"smiles": "C[C@@H](O)[C@H]1C(=O)N2C(C(=O)O)=C(S[C@@H]3CN[C@H](C(=O)N4C/C(=N\\O)C(C(=O)O)C4)C3)[C@H](C)[C@H]12", "note": "(stereo partly drawn)", "MIC": 0.025}
    ]},
    {"tested_on": "Streptococcus pyogenes", "assay": "Antibacterial activity against Streptococcus pyogenes 308A", "format": "functional", "settings": "not given", "units": {"MIC": "µg/mL"}, "values": [
      {"smiles": "C[C@@H](O)[C@H]1C(=O)N2C(C(=O)O)=C(S[C@@H]3CN[C@H](C(=O)N4C/C(=N\\O)C(C(=O)O)C4)C3)[C@H](C)[C@H]12", "note": "(stereo partly drawn)", "MIC": 0.013}
    ]},
    {"tested_on": "Klebsiella aerogenes", "assay": "Antibacterial activity against Klebsiella aerogenes 1522E", "format": "functional", "settings": "not given", "procedure,_shortened": "as §1", "units": {"MIC": "µg/mL"}, "values": [
      {"smiles": "C[C@@H](O)[C@H]1C(=O)N2C(C(=O)O)=C(S[C@@H]3CN[C@H](C(=O)N4C/C(=N\\O)C(C(=O)O)C4)C3)[C@H](C)[C@H]12", "note": "(stereo partly drawn)", "MIC": 0.049}
    ]},
    {"tested_on": "Escherichia coli", "assay": "Antibacterial activity against Escherichia coli 078", "format": "functional", "settings": "not given", "procedure,_shortened": "as §1", "units": {"MIC": "µg/mL"}, "values": [
      {"smiles": "C[C@@H](O)[C@H]1C(=O)N2C(C(=O)O)=C(S[C@@H]3CN[C@H](C(=O)N4C/C(=N\\O)C(C(=O)O)C4)C3)[C@H](C)[C@H]12", "note": "(stereo partly drawn)", "MIC": 0.013}
    ]},
    {"tested_on": "Salmonella typhimurium", "assay": "Antibacterial activity against Salmonella Typhimurium", "format": "functional, Salmonella enterica subsp. enterica serovar Typhimurium", "settings": "Salmonella enterica", "procedure,_shortened": "as §1", "units": {"MIC": "µg/mL"}, "values": [
      {"smiles": "C[C@@H](O)[C@H]1C(=O)N2C(C(=O)O)=C(S[C@@H]3CN[C@H](C(=O)N4C/C(=N\\O)C(C(=O)O)C4)C3)[C@H](C)[C@H]12", "note": "(stereo partly drawn)", "MIC": 0.049}
    ]},
    {"tested_on": "Staphylococcus aureus", "assay": "Antibacterial activity against Staphylococcus aureus 285", "format": "functional", "settings": "not given", "units": {"MIC": "µg/mL"}, "values": [
      {"smiles": "C[C@@H](O)[C@H]1C(=O)N2C(C(=O)O)=C(S[C@@H]3CN[C@H](C(=O)N4C/C(=N\\O)C(C(=O)O)C4)C3)[C@H](C)[C@H]12", "note": "(stereo partly drawn)", "MIC": 0.195}
    ]},
    {"tested_on": "Staphylococcus aureus", "assay": "Antibacterial activity against Staphylococcus aureus 503", "format": "functional", "settings": "not given", "units": {"MIC": "µg/mL"}, "values": [
      {"smiles": "C[C@@H](O)[C@H]1C(=O)N2C(C(=O)O)=C(S[C@@H]3CN[C@H](C(=O)N4C/C(=N\\O)C(C(=O)O)C4)C3)[C@H](C)[C@H]12", "note": "(stereo partly drawn)", "MIC": 0.098}
    ]},
    {"tested_on": "Pseudomonas aeruginosa", "assay": "Antibacterial activity against Pseudomonas aeruginosa 9027", "format": "functional", "settings": "not given", "procedure,_shortened": "as §1", "units": {"MIC": "µg/mL"}, "values": [
      {"smiles": "C[C@@H](O)[C@H]1C(=O)N2C(C(=O)O)=C(S[C@@H]3CN[C@H](C(=O)N4C/C(=N\\O)C(C(=O)O)C4)C3)[C@H](C)[C@H]12", "note": "(stereo partly drawn)", "MIC": 0.391}
    ]},
    {"tested_on": "Escherichia coli", "assay": "Antibacterial activity against Escherichia coli 1507E", "format": "functional", "settings": "not given", "procedure,_shortened": "as §1", "units": {"MIC": "µg/mL"}, "values": [
      {"smiles": "C[C@@H](O)[C@H]1C(=O)N2C(C(=O)O)=C(S[C@@H]3CN[C@H](C(=O)N4C/C(=N\\O)C(C(=O)O)C4)C3)[C@H](C)[C@H]12", "note": "(stereo partly drawn)", "MIC": 0.025}
    ]},
    {"tested_on": "Pseudomonas aeruginosa", "assay": "Antibacterial activity against Pseudomonas aeruginosa 1771M", "format": "functional", "settings": "not given", "procedure,_shortened": "as §1", "units": {"MIC": "µg/mL"}, "values": [
      {"smiles": "C[C@@H](O)[C@H]1C(=O)N2C(C(=O)O)=C(S[C@@H]3CN[C@H](C(=O)N4C/C(=N\\O)C(C(=O)O)C4)C3)[C@H](C)[C@H]12", "note": "(stereo partly drawn)", "MIC": 0.195}
    ]},
    {"tested_on": "not listed separately", "assay": "Compound was evaluated for its relative half life of hydrolysis to meropenem by partially purified porcine renal dihydropeptidase-I (DHP-I)", "format": "functional", "settings": "Sus scrofa", "values": [
      {"smiles": "C[C@@H](O)[C@H]1C(=O)N2C(C(=O)O)=C(S[C@@H]3CN[C@H](C(=O)N4C/C(=N\\O)C(C(=O)O)C4)C3)[C@H](C)[C@H]12", "note": "(stereo partly drawn)", "relative t1/2 (DHP-I hydrolysis vs meropenem)": 0.54}
    ]},
    {"tested_on": "Staphylococcus aureus", "assay": "Antibacterial activity against Staphylococcus aureus SG 511", "format": "functional", "settings": "not given", "units": {"MIC": "µg/mL"}, "values": [
      {"smiles": "C[C@@H](O)[C@H]1C(=O)N2C(C(=O)O)=C(S[C@@H]3CN[C@H](C(=O)N4C/C(=N\\O)C(C(=O)O)C4)C3)[C@H](C)[C@H]12", "note": "(stereo partly drawn)", "MIC": 0.098}
    ]}
  ]
}
